For data set [1], the target named is T1, Cannabinoid receptor 1 (Homo sapiens, UniProt P21554). Description: Displacement of [3H]-CP55,940 from human CB1R expressed in CHO-K1 cell membranes incubated for 2 hrs by liquid scintillation spectrometry relative to CP55,940. To be noted: Membrane. In a few lines:
(§1)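 Membranes from CHO-K1 cells stably expressing hCB1R or hCB2R (50 μg protein) incubated with 1 nM [3H]CP55,940 and compound (0.10 nM–10 μM) in Tris binding buffer with 0.1% BSA, pH 7.4, for 120 min at 37 °C. Bound ligand filtered on GF/B and counted by liquid scintillation. Nonspecific binding defined with 1 μM unlabelled CP55,940; three-parameter fit; n = 3 in duplicate.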
A general note: Displacement assays read how much labelled ligand stays bound in the presence of the test substance.

Data set [2] addresses T2, Cannabinoid receptor 2 (Homo sapiens, UniProt P34972). Description: Agonist activity at human CB2 receptor expressed in CHO-K1 cells assessed as inhibition of froskolin-stimulated cAMP accumulation incubated for 90 mins by HitHunter chemiluminescence based assay. It counts as functional, cell-based. The procedure, abridged: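 HitHunter assay in DiscoveRx CHO-K1 hCB2R cells, seeded overnight in Opti-MEM with 1% FBS, then put in assay buffer. Cells cotreated at 37 °C for 90 min with 10 μM forskolin and ligand (0.10 nM–10 μM). cAMP antibody/detection solutions added for 60 min at room temperature, then solution A for 180 min, then chemiluminescence read.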
In general terms: Cyclic AMP is a second messenger, typically raised through Gs and lowered through Gi signalling.

In data set [3] the target is T2, Cannabinoid receptor 2. In words: Agonist activity at human CB2 receptor expressed in CHO-K1 cells assessed as inhibition of froskolin-stimulated cAMP accumulation at 10 uM incubated for 90 mins by HitHunter chemiluminescence based assay relative to CP55,940. It counts as functional, cell-based. The procedure, abridged: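 HitHunter assay in DiscoveRx CHO-K1 hCB2R cells, seeded overnight in Opti-MEM with 1% FBS, then put in assay buffer. Cells cotreated at 37 °C for 90 min with 10 μM forskolin and ligand (0.10 nM–10 μM). cAMP antibody/detection solutions added for 60 min at room temperature, then solution A for 180 min, then chemiluminescence read. Response given as % CP55,940; three-parameter fit; n = 6 in triplicate.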

In data set [4] the target is T2, Cannabinoid receptor 2. In words: Agonist activity at human CB2 receptor expressed in CHO-K1 cells assessed as enhancement of beta arrestin-2 recruitment incubated for 90 mins by […] chemiluminescence based assay. It counts as functional, cell-based. The procedure, abridged: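 PathHunter beta-arrestin2 recruitment in DiscoveRx CHO-K1 cells stably expressing hCB2R, seeded overnight in Opti-MEM with 1% FBS at 37 °C. Ligands (0.10 nM–10 μM) added for 90 min at 37 °C, then detection solution 60 min at room temperature and chemiluminescence read.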

The target in data set [5] is T2, Cannabinoid receptor 2. In words: Agonist activity at human CB2 receptor expressed in CHO-K1 cells assessed as enhancement of beta arrestin-2 recruitment at 10 uM incubated for 90 mins by HitHunter chemiluminescence based assay relative to CP55,940. It counts as functional, cell-based. The procedure, abridged:
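PathHunter beta-arrestin2 recruitment in DiscoveRx CHO-K1 cells stably expressing hCB2R, seeded overnight in Opti-MEM with 1% FBS at 37 °C. Ligands (0.10 nM–10 μM) added for 90 min at 37 °C, then detection solution 60 min at room temperature and chemiluminescence read. Data expressed as % CP55,940 response and fitted by three-parameter nonlinear regression; n = 6 independent experiments in triplicate.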

Data set [6] has as its target T2, Cannabinoid receptor 2. In words: Agonist activity at human CB2 receptor expressed in CHO-K1 cells assessed as inhibition of froskolin-stimulated cAMP accumulation incubated for 90 mins in presence of EC-21a by HitHunter chemiluminescence based assay. It is filed as functional, cell-based.
Data set [7] addresses T2, Cannabinoid receptor 2. In words: Agonist activity at human CB2 receptor expressed in CHO-K1 cells assessed as inhibition of froskolin-stimulated cAMP accumulation at 50 nM incubated for 90 mins in presence of EC-21a by HitHunter chemiluminescence based assay relative to CP55,940. It is filed as functional, cell-based.
In data set [8] the target is T2, Cannabinoid receptor 2. Description: Agonist activity at human CB2 receptor expressed in CHO-k1 cells assessed as inhibition of froskolin-stimulated cAMP accumulation at 5 nM incubated for 90 mins in presence of EC-21a by HitHunter chemiluminescence based assay relative to CP55,940. It is filed as functional, cell-based.
Data set [9] concerns the target T2, Cannabinoid receptor 2. In words: Agonist activity at human CB2 receptor expressed in CHO-K1 cells assessed as inhibition of froskolin-stimulated cAMP accumulation incubated for 90 mins in presence of SR144528 by HitHunter chemiluminescence based assay. It counts as functional, cell-based. In a few lines: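 Forskolin (10 μM)-stimulated cAMP HitHunter assay in CHO-K1 hCB2R cells, 90 min at 37 °C. Ligand at 0.1 nM–10 μM given at the same time as a fixed 100 nM SR144528. Data given as % CP55,940; three-parameter fit; 3–6 independent experiments in triplicate.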

Data set [10] concerns the target T1, Cannabinoid receptor 1. In words: Displacement of [3H]-CP55,940 from human CB1R expressed in CHO-K1 cell membranes assessed as inhibition constant incubated for 2 hrs by liquid scintillation spectrometry analysis. Further details: species or system Membrane.
Data set [11] concerns the target T2, Cannabinoid receptor 2. Description: Displacement of [3H]-CP55,940 from human CB2R expressed in CHO-K1 cell membranes assessed as inhibition constant incubated for 2 hrs by liquid scintillation spectrometry. Details: species or system Membrane.
Data set [12] addresses T2, Cannabinoid receptor 2. Description: Displacement of [3H]-CP55,940 from human CB2R expressed in CHO-K1 cell membranes incubated for 2 hrs by liquid scintillation spectrophotometry relative to CP55,940. To be noted: Membrane. The procedure, abridged:
as §1

Data set [13] relates to BV-2. Description: Antiinflammatory activity in LPS-induced mouse microglial BV-2 cells assessed as decrease in IL-6 release at 1 uM preincubated for 1 hr followed by LPS-stimulation and measured after 4 hrs by ELISA. It counts as functional, cell-based. To be noted: time 5.0 hrs. The procedure, abridged:
(§2)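 Murine BV2 microglia given 1 μM compound 1 h before LPS (5 μg/mL), then stimulated 4 h. IL-6 or IL-10 in the medium measured by ELISA (pg/mL). Where used, SR144528 (1 μM) added 15 min before agonist. n = 3 independent experiments in duplicate; one-way ANOVA with Tukey test.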
On the technique in general: ELISA stands for enzyme-linked immunosorbent assay.

Data set [14] relates to BV-2. In words: Antiinflammatory activity in LPS-induced mouse microglial BV-2 cells assessed as increase in IL-10 release at 1 uM preincubated for 1 hr followed by LPS-stimulation and measured after 4 hrs by ELISA. It is filed as functional, cell-based. To be noted: time 5.0 hrs. In a few lines:
as §2

Data set [15] deals with HMC3. In words: Antiinflammatory activity in LPS/TNFalpha-induced HMC3 cells assessed as decrease in IL-6 release at 1 uM pretreated with compound for 1 hr followed by LPS/TNFalpha stimulation and measured after 24 hrs by ELISA. It is filed as functional, cell-based. To be noted: Homo sapiens, time 25.0 hrs. In a few lines:
(§3)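 HMC3 human microglia in high-glucose DMEM with 10% FBS, pretreated 1 h with compound (100 nM–10 μM), then stimulated with LPS (10 μg/mL) plus TNFα (50 ng/mL) for 24 h. IL-6 or IL-10 in the medium measured by ELISA. SR144528 (1 μM) added 15 min before agonist where used; JWH133 served as positive control. n = 3 in duplicate; ANOVA with Tukey test.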

Data set [16] relates to HMC3. Description: Antiinflammatory activity in LPS/TNFalpha-induced HMC3 cells assessed as increase in IL-10 release at 1 uM pretreated with compound for 1 hr followed by LPS/TNFalpha stimulation and measured after 24 hrs by ELISA. To be noted: Homo sapiens, time 25.0 hrs. It counts as functional, cell-based. The procedure, abridged:
as §3

Data set [17] can be described thus: Cytotoxicity against LPS/TNFalpha-induced HMC3 cells assessed as reduction in cell viability at 1 uM pretreated with compound for 1 hr followed by LPS/TNFalpha stimulation and measured after 24 hrs by MTT assay. It is filed as toxicity, cell-based. To be noted: human, hmc3, 25 h. In a few lines: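 HMC3 microglial cells exposed to compound at 100 nM, 1 μM and 10 μM; viability read by MTT reduction. n = 3 independent experiments in triplicate; one-way ANOVA with Tukey test.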

Data set [18] deals with Mus musculus. In words: Antinociceptive activity against oxaliplatin-induced neuropathic pain in CD-1 albino mouse assessed as decrease in neuropathic pain at 20 mg/kg, po measured after 15 to 60 mins by cold plate assay. Further details: scale not given: the % may be the effect or the level left. It is filed as functional. To be noted: time 15-60 min. The procedure, abridged:
(§4)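 Male CD-1 mice (22–25 g) given oxaliplatin 2.4 mg/kg i.p. in 5% glucose on days 1–2, 5–9 and 12–14. On day 15 compound given orally at 1, 5 or 20 mg/kg in 1% carboxymethylcellulose. Cold plate held at 4 °C; latency to paw licking or lifting recorded (cut-off 60 s) at 15, 30, 45, 60 and 75 min. 16 mice per group over 2 experimental sets.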

In data set [19] the test system is Mus musculus. Description: Antinociceptive activity against oxaliplatin-induced neuropathic pain in po dosed CD-1 albino mouse assessed as decrease in neuropathic pain measured upto 75 min by cold plate assay. It counts as functional, organism-based. To be noted: DDE = dose-dependent effect. In a few lines: as §4

Active and inactive are the calls of the source.

T1 sequence (P21554 whole entry): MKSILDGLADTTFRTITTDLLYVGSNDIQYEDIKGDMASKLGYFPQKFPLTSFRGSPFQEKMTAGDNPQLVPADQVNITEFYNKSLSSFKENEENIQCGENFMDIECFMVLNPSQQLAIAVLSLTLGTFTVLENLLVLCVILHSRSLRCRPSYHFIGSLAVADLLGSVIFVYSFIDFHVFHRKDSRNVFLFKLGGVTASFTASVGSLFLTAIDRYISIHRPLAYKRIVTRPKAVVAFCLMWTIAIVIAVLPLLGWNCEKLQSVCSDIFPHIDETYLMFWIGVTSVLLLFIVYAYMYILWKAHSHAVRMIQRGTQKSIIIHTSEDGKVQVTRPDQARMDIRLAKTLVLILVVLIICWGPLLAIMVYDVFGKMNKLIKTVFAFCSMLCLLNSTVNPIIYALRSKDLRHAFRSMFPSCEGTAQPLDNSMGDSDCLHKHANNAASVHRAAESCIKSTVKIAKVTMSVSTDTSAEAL
T2 sequence (P34972 whole entry): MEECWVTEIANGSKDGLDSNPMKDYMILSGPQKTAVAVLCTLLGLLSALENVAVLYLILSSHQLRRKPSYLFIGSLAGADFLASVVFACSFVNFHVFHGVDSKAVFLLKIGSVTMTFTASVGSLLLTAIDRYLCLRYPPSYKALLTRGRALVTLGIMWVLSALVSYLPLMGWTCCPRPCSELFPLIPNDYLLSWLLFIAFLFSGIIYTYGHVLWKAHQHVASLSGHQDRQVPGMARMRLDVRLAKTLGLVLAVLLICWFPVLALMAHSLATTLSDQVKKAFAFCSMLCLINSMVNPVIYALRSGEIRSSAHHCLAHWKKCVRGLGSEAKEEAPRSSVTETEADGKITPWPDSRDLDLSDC

As usually defined, the EC50 is the concentration at which the effect is half-maximal. The Emax is the maximal effect, on the per cent scale that the assay sets. What is called Ki is a dissociation constant, usually derived from enzyme kinetics or from competition with a known ligand. For `Cc1nc(OCCCCCn2cc(CCCn3cc(Br)c(C)c(NC(=O)C4CCCCCC4)c3=O)nn2)c(C(=O)NC2CCCCCC2)cc1Br`, the Emin came out at 95% at Cannabinoid receptor 1 [1] (filed as agonist) and 52% at Cannabinoid receptor 2 [12] (filed as agonist). The concentration giving a half-maximal response (EC50) at Cannabinoid receptor 2 [2] was 8 nM; at Cannabinoid receptor 2 [4] it was over 10000 nM. Moreover, the Emax was 38% at Cannabinoid receptor 2 [3]; 43% at Cannabinoid receptor 2 [5] (filed as agonist); 20% at Cannabinoid receptor 2 [6]; 38% at Cannabinoid receptor 2 [7]; 29% on Cannabinoid receptor 2 [8]; 39% on Cannabinoid receptor 2 [9]. Also, the Ki at Cannabinoid receptor 1 [10] was over 10000 nM; at Cannabinoid receptor 2 [11], 1.9 nM.
Take `Cc1c(Br)cn(Cc2ccc(F)cc2)c(=O)c1NC(=O)C1CCCCCC1`: the Emin worked out at 103% at Cannabinoid receptor 1 [1] (filed as agonist) and 130% at Cannabinoid receptor 2 [12] (filed as agonist). Moreover, the EC50 on Cannabinoid receptor 2 [2] and on Cannabinoid receptor 2 [4] was over 10000 nM in each case. Further, the Emax on Cannabinoid receptor 2 [3] came to 2.5%; at Cannabinoid receptor 2 [5], 1.4%. In addition, the figures for the Ki at Cannabinoid receptor 1 [10] and at Cannabinoid receptor 2 [11] were over 10000 nM and 19 nM, respectively.
`Cc1c(Br)cn(CCCc2cn(CCCn3c(C)c(Br)cc(C(=O)NC4CCCCCC4)c3=O)nn2)c(=O)c1NC(=O)C1CCCCCC1`: the EC50 at Cannabinoid receptor 2 [2] and at Cannabinoid receptor 2 [4] was over 10000 nM in each case. Also, the values for the Emax at Cannabinoid receptor 2 [3] and on Cannabinoid receptor 2 [5] (filed as agonist) were 21% and 46%, respectively.
For `Cc1c(Br)cn(Cc2cn(CCCCCn3c(C)c(Br)cc(C(=O)NC4CCCCCC4)c3=O)nn2)c(=O)c1NC(=O)C1CCCCCC1`, the half-maximal effective concentration (EC50) at Cannabinoid receptor 2 [2] and at Cannabinoid receptor 2 [4] was over 10000 nM throughout. The Emax worked out at 22% at Cannabinoid receptor 2 [3] and 41% on Cannabinoid receptor 2 [5] (filed as agonist).
Take `Cc1c(Br)cc(C(=O)NC2CCCCCC2)c(=O)n1Cc1ccc(F)cc1`: the Emin amounted to 29% on Cannabinoid receptor 1 [1] and 13% on Cannabinoid receptor 2 [12]. Also, the results for the 50% effective concentration (EC50) on Cannabinoid receptor 2 [2] and on Cannabinoid receptor 2 [4] were 20 nM and 63 nM, respectively. Moreover, the results for the maximal effect (Emax) at Cannabinoid receptor 2 [3] (filed as agonist) and at Cannabinoid receptor 2 [5] (filed as agonist) were 76% and 45%, respectively. Further, the Ki at Cannabinoid receptor 1 [10] came out at 0.79 nM; on Cannabinoid receptor 2 [11] it was 7 nM.
For the compound `Cc1c(Br)cn(Cc2cn(CCCn3c(C)c(Br)cc(C(=O)NC4CCCCCC4)c3=O)nn2)c(=O)c1NC(=O)C1CCCCCC1`, the results for the EC50 at Cannabinoid receptor 2 [2] and at Cannabinoid receptor 2 [4] were over 10000 nM and 560 nM, respectively. For the same compound, the maximum response (Emax) came out at 21% at Cannabinoid receptor 2 [3] and 53% on Cannabinoid receptor 2 [5] (filed as agonist).
With `Cc1c(Br)cn(CCCc2cn(CCCCCn3c(C)c(Br)cc(C(=O)NC4CCCCCC4)c3=O)nn2)c(=O)c1NC(=O)C1CCCCCC1`, the figures for the Emin on Cannabinoid receptor 1 [1] (filed as agonist) and on Cannabinoid receptor 2 [12] (filed as agonist) were 89% and 40%, respectively. Further, the EC50 at Cannabinoid receptor 2 [2] was 73 nM; on Cannabinoid receptor 2 [4], over 10000 nM; on Cannabinoid receptor 2 [6], 2.2 nM; on Cannabinoid receptor 2 [7] it was 8 nM; at Cannabinoid receptor 2 [9] it was 61 nM. In addition, the Emax is 52% on Cannabinoid receptor 2 [3] (filed as agonist) and 30% on Cannabinoid receptor 2 [5]. Further, the Ki on Cannabinoid receptor 1 [10] is over 10000 nM; at Cannabinoid receptor 2 [11], 1.4 nM. Further, the outcome in the data set on BV-2 [13], in the data set with BV-2 [14], in the data set with HMC3 [15] and in the data set with HMC3 [16] was Active. Moreover, the figures for the Activity result (in [17]; in the data set with Mus musculus [18]; in the data set on Mus musculus [19]) were “Non-Toxic”, 100% and “Dde”, respectively.
Consider `CCCCCCC(C)(C)c1ccc([C@@H]2C[C@H](O)CC[C@H]2CCCO)c(O)c1`, for which the Emin on Cannabinoid receptor 1 [1] and on Cannabinoid receptor 2 [12] was 0% in each case.
